Values after ≈ are worked out from the molar mass of the structure shown. Active and inactive are the calls of the source. No cut-off for these calls is given here.
Key:
Candida albicans = assay: Antifungal activity against Candida albicans; format: functional
[1] = Acute toxicity in mouse at 300 mg/kg, ip administered as single dose; format: organism-based; conditions: in vivo
How it was run: (§1)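 Mice, single intraperitoneal dose, following OECD Guideline for testing of chemicals; three mice per dose level; doses tested 10–300 mg/kg. Read-out is the number of survivors out of 3, used to estimate the expected LD50 range.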

Streptococcus pyogenes = assay: Antibacterial activity against Streptococcus pyogenes; format: functional
[2] = test system: Trichophyton interdigitale; assay: Antifungal activity against Trichophyton mentagrophytes var. interdigitale; format: functional
Neisseria gonorrhoeae = assay: Antibacterial activity against Neisseria gonorrhoeae; format: functional
Rattus norvegicus [3] = assay: Analgesic activity in rat assessed as prolongation of latency period at 25 mg/kg, ip measured after 1 hr by hot-plate test relative to control; format: functional, organism-based
How it was run: (§2)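 Hot-plate test in rats. Compounds were given by intraperitoneal injection. Latency was read at 1 h and, for some compounds, also at 2 h after dosing. Results are expressed as % prolongation of the latent period versus vehicle-treated control. Significance was given as p-values.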

Rattus norvegicus [4] = assay: Antiinflammatory activity in rat model of carrageenan-induced paw edema assessed as inhibition of hind paw swelling at 25 mg/kg, ip measured after 5 hrs; format: functional, organism-based
Proteus vulgaris = assay: Antibacterial activity against Proteus vulgaris; format: functional
Klebsiella pneumoniae = assay: Antibacterial activity against Klebsiella pneumoniae; format: functional
Nannizzia gypsea = assay: Antifungal activity against Trichophyton gypseum; format: functional
Shigella flexneri = assay: Antibacterial activity against Shigella flexneri; format: functional
Serratia marcescens = assay: Antibacterial activity against Serratia marcescens; format: functional
Citrobacter braakii = assay: Antibacterial activity against Citrobacter braakii; format: functional
Pseudomonas aeruginosa = assay: Antibacterial activity against Pseudomonas aeruginosa; format: functional
Escherichia coli = assay: Antibacterial activity against Escherichia coli; format: functional
Microsporum canis = assay: Antifungal activity against Microsporum canis; format: functional
Trichophyton rubrum = assay: Antifungal activity against Trichophyton rubrum; format: functional
Staphylococcus aureus = assay: Antibacterial activity against Staphylococcus aureus; format: functional
Epidermophyton floccosum = assay: Antifungal activity against Epidermophyton floccosum; format: functional
Trichophyton violaceum = assay: Antifungal activity against Trichophyton violaceum; format: functional
Trichophyton tonsurans = assay: Antifungal activity against Trichophyton tonsurans; format: functional
Erythrocyte [5] = assay: Antioxidant activity in human erythrocytes assessed as protection against AAPH-induced hemolysis at 50 uM preincubated for 20 mins followed by AAPH addition and measured after 2 hrs by spectrophotometric method relative to control; format: functional; conditions: time 140 min, 2.333 h
How it was run: (§3)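 Erythrocyte hemolysis assay with AAPH as the free-radical initiator, testing 50 and 400 µM. Results are expressed as relative protection of membranes against oxidative damage, each the mean of two independent experiments.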

[6] = Antioxidant activity assessed as trolox equivalent of ABTS radical scavenging activity measured after 1 hr by UV-vis spectrophotometric method; format: functional
How it was run: (§4)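 ABTS cation-radical decolorization was read spectrophotometrically as the fall in absorbance after 1 h. Trolox was the reference. TEAC was taken as the ratio of concentration-response slopes, test/Trolox, and IC50 was also derived. Data are mean ± SEM, n = 3.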

[7] = Acute toxicity in ip dosed mouse administered as single dose; format: organism-based; conditions: in vivo; how it was run: as §1
Rattus norvegicus [8] = assay: Antiinflammatory activity in rat model of carrageenan-induced paw edema assessed as inhibition of hind paw swelling at 15 mg/kg, ip measured after 1 hr relative to control; format: functional
HeLa = assay: Cytotoxicity against human HeLa cells; format: functional, cell-based; conditions: for IC50: Homo sapiens, HeLa, read-out: IC50
Rattus norvegicus [9] = assay: Antiinflammatory activity in rat model of carrageenan-induced paw edema assessed as inhibition of hind paw swelling at 15 mg/kg, ip measured after 3 hrs relative to control; format: functional
[10] = Antioxidant activity assessed as AAPH scavenging activity by measuring residual fluorescence at 50 uM measured at 1 min interval for 30 mins by ORAC fluorescein assay relative to control; format: functional
How it was run: (§5)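 ORAC-FL assay with fluorescein as the probe and AAPH as the peroxyl radical generator. The loss of fluorescence over time was followed, and the result is given as % fluorescence restored at 10 and 50 µM. Each value is the mean of two independent experiments.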

Erythrocyte [11] = assay: Antioxidant activity in human erythrocytes assessed as protection against AAPH-induced hemolysis at 400 uM preincubated for 20 mins followed by AAPH addition and measured after 2 hrs by spectrophotometric method relative to control; format: functional; conditions: time 140 min, 2.333 h; how it was run: as §3
Rattus norvegicus [12] = assay: Analgesic activity in rat assessed as prolongation of latency period at 15 mg/kg, ip measured after 1 hr by hot-plate test relative to control; format: functional; how it was run: as §2
[13] = Selectivity index, ratio of IC50 for HDF cells to IC50 for human HeLa cells; format: toxicity; conditions: HDF cells versus HeLa cells, read-out: Ratio IC50
[14] = Antioxidant activity assessed as ABTS radical scavenging activity measured after 1 hr by UV-vis spectrophotometric method; format: functional; how it was run: as §4
Rattus norvegicus [15] = assay: Analgesic activity in rat assessed as prolongation of latency period at 15 mg/kg, ip measured after 2 hrs by hot-plate test relative to control; format: functional; how it was run: as §2
NHDF = assay: Cytotoxicity against HDF cells; format: cell-based, Homo sapiens
Rattus norvegicus [16] = assay: Antiinflammatory activity in rat model of carrageenan-induced paw edema assessed as inhibition of hind paw swelling at 15 mg/kg, ip measured after 5 hrs; format: functional, organism-based
[17] = Antioxidant activity assessed as AAPH scavenging activity by measuring residual fluorescence at 10 uM measured at 1 min interval for 30 mins by ORAC fluorescein assay relative to control; format: functional; how it was run: as §5
Rattus norvegicus [18] = assay: Antiinflammatory activity in rat model of carrageenan-induced paw edema assessed as inhibition of hind paw swelling at 10 mg/kg, ip measured after 3 hrs relative to control; format: functional
Rattus norvegicus [19] = assay: Antiinflammatory activity in rat model of carrageenan-induced paw edema assessed as inhibition of hind paw swelling at 10 mg/kg, ip measured after 1 hr relative to control; format: functional
Rattus norvegicus [20] = assay: Analgesic activity in rat assessed as prolongation of latency period at 10 mg/kg, ip measured after 1 hr by hot-plate test relative to control; format: functional; how it was run: as §2
[21] = Acute toxicity in mouse at 70 mg/kg, ip administered as single dose; format: organism-based; conditions: in vivo; how it was run: as §1
[22] = test system: Mycobacterium tuberculosis; assay: Antitubercular activity against Mycobacterium tuberculosis H37Rv; format: functional
How it was run: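 Mycobacterium tuberculosis strain H37Rv; minimum inhibitory concentration (MIC) taken as the lowest level needed to inhibit bacterial growth; isoniazid and pyrazinamide served as reference drugs.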

[23] = Acute toxicity in mouse at 60 mg/kg, ip administered as single dose; format: organism-based; conditions: in vivo; how it was run: as §1

## Cc1ccc(-c2c(N=O)c(C(F)(F)F)nn2-c2ccc(S(N)(=O)=O)cc2)cc1
Candida albicans
  MIC: > 200 µg/mL
[1]
  Activity: Non-Toxic
Streptococcus pyogenes
  MIC: > 250 µg/mL
[2]
  MIC: 200 µg/mL (≈ 487 µM)
Neisseria gonorrhoeae
  MIC: 31.2 µg/mL (≈ 76 µM)
Rattus norvegicus [3]
  Activity: inactive
Rattus norvegicus [4]
  Activity: inactive
Proteus vulgaris
  MIC: > 250 µg/mL
Klebsiella pneumoniae
  MIC: > 250 µg/mL
Nannizzia gypsea
  MIC: 200 µg/mL (≈ 487 µM)
Shigella flexneri
  MIC: > 250 µg/mL
Serratia marcescens
  MIC: > 250 µg/mL
Citrobacter braakii
  MIC: > 250 µg/mL
Pseudomonas aeruginosa
  MIC: > 250 µg/mL
Escherichia coli
  MIC: > 250 µg/mL
Microsporum canis
  MIC: 200 µg/mL (≈ 487 µM)
Trichophyton rubrum
  MIC: 200 µg/mL (≈ 487 µM)
Staphylococcus aureus
  MIC: > 250 µg/mL
Epidermophyton floccosum
  MIC: 200 µg/mL (≈ 487 µM)
Trichophyton violaceum
  MIC: > 200 µg/mL
Trichophyton tonsurans
  MIC: 200 µg/mL (≈ 487 µM)

## Cc1ccc(C2=NN(c3ccc(S(N)(=O)=O)cc3)C(O)(C(F)(F)F)/C2=N/O)cc1 (stereo not given)
Erythrocyte [5]
  fold change (FC): 1.09
[6]
  Activity: 0.48 equiv
[7]
  LD50: > 300 mg/kg
[1]
  Activity: Non-Toxic
Rattus norvegicus [8]
  inhibition: inactive
HeLa
  Activity: Dose-dependent effect
  IC50: 7.23 µM
Rattus norvegicus [9]
  inhibition: inactive
[10]
  Activity: 59.4%
Erythrocyte [11]
  fold change (FC): 1.08
Rattus norvegicus [12]
  Activity: 58.9%
[13]
  selectivity ratio: 13.7
[14]
  IC50: 45.3 µM
Rattus norvegicus [15]
  Activity: 96.55%
NHDF; Homo sapiens, NHDF, read-out: IC50
  IC50: 99.3 µM
Rattus norvegicus [16]
  Activity: Active
[17]
  Activity: 38.5%

## O=C(O)Cc1ccccc1Nc1c(Cl)cccc1Cl [DICLOFENAC]
Rattus norvegicus [18]
  inhibition in vivo at 10 mg/kg: 61.8%
Rattus norvegicus [19]
  inhibition in vivo at 10 mg/kg: 53.9%
Rattus norvegicus [20]
  Activity: 57.1%
[21]
  Activity: Non-Toxic

## Cl.Cn1nc(C(F)(F)F)c(N)c1-c1ccccc1
Erythrocyte [5]
  fold change (FC): 1.19
Candida albicans
  MIC: > 200 µg/mL
[6]
  Activity: inactive
Streptococcus pyogenes
  MIC: > 250 µg/mL
[2]
  MIC: > 200 µg/mL
Neisseria gonorrhoeae
  MIC: > 250 µg/mL
Rattus norvegicus [8]
  inhibition in vivo at 15 mg/kg: 54.3%
HeLa
  Activity: Dose-dependent effect
  IC50: 0.074 µM
[22]
  MIC: 12.5 µg/mL
Rattus norvegicus [9]
  inhibition in vivo at 15 mg/kg: 32.9%
Proteus vulgaris
  MIC: > 250 µg/mL
[10]
  Activity: 79%
Klebsiella pneumoniae
  MIC: > 250 µg/mL
Nannizzia gypsea
  MIC: > 200 µg/mL
Erythrocyte [11]
  fold change (FC): 1.11
Shigella flexneri
  MIC: > 250 µg/mL
Rattus norvegicus [12]
  Activity: 100.74%
[23]
  Activity: Non-Toxic
[13]
  selectivity ratio: > 1350
Serratia marcescens
  MIC: > 250 µg/mL
Citrobacter braakii
  MIC: > 250 µg/mL
Pseudomonas aeruginosa
  MIC: > 250 µg/mL
Escherichia coli
  MIC: > 250 µg/mL
Microsporum canis
  MIC: 200 µg/mL
Trichophyton rubrum
  MIC: 200 µg/mL
NHDF; nhdf
  IC50: Not Active
Staphylococcus aureus
  MIC: > 250 µg/mL
Rattus norvegicus [16]
  Activity: Active
[17]
  Activity: 38.2%
Epidermophyton floccosum
  MIC: 200 µg/mL
Trichophyton violaceum
  MIC: 200 µg/mL
Trichophyton tonsurans
  MIC: > 200 µg/mL
